# Results gathered from unrelated publications.
# Lines come from different studies, so protocols differ.
# Target: Ephrin type-B receptor 4 (EPHB4, Homo sapiens, UniProt P54760)
Compound,effect on,action,technique,tested at,endpoint,result
Cc1nc(Cc2cccc(C(F)(F)F)c2)sc1-c1ccc(C(N)=O)nc1,cell-free assay,,competition with immobilised ligand,1 µM,remaining binding,100%
CC(C)(C)c1nc2c(s1)c1nc(N)ncc1c1ccc(NS(=O)(=O)c3c(F)cccc3F)c(F)c12,enzyme activity,inhibitor,radiometric,1 µM,remaining activity,93%
COc1cc2ncnc(Nc3ccc(Oc4ccccc4)cc3C)c2cc1OC,enzyme activity,inhibitor,,1 µM,inhibition,21%
O=C1NC(=O)c2cc(Nc3ccc(F)cc3)c(Nc3ccc(F)cc3)cc21,cell-free assay,,,0.5 µM,remaining signal,108%
Cc1c[nH]c2nccc(Oc3c(F)cc(Nc4cc(Cl)nc(N)n4)cc3F)c12,cell-free assay,,competition with immobilised ligand,0.1 µM,remaining binding,100%
Cn1c(=O)n(-c2ccc(C(C)(C)C#N)cc2)c2c3cc(-c4cnc5ccccc5c4)ccc3ncc21,enzyme activity,inhibitor,,10 µM,remaining activity,99%
Cc1cnc(NC2CCOCC2)nc1-n1cnc(C(=O)NC(CN)c2cc(F)cc(Cl)c2)c1 (stereo not drawn),enzyme activity,inhibitor,radiometric,1 µM,remaining activity,89%
COc1cc2c(Nc3ccc(Br)cc3F)ncnc2cc1OCC1CCN(C)CC1,cell-free assay,,,0.5 µM,remaining signal,13%
Cc1sc(C(=O)NC2COC2)cc1-n1cc(NC(=O)Nc2c(F)cccc2Cl)cn1,enzyme activity,inhibitor,,10 µM,remaining activity,93.7%
Cc1ccc(C(=O)Nc2ccc(CN3CCN(C)CC3)c(C(F)(F)F)c2)cc1C#Cc1cnc2cccnn12,cell-free assay,,,23.5 nM,remaining signal,92%
COc1cc(/C=C/C(=O)CC(=O)/C=C/c2ccc(O)c(OC)c2)ccc1O,enzyme activity,inhibitor,,1 µM,activity vs control,105%
CSc1cccnc1N1CCN(Cc2nc3ccccc3[nH]2)CC1,cell-free assay,,competition with immobilised ligand,1 µM,remaining binding,100%
CNCc1ccc(-c2cc(-c3nc(-c4ccc(S(=O)(=O)C(C)C)cc4)cnc3N)on2)cc1,enzyme activity,inhibitor,,2 µM,inhibition,10%
O=C(NCc1ncc(C(F)(F)F)cc1Cl)c1ccc2c(c1)C1(CCS(=O)(=O)CC1)[C@H](C1CC1)N2S(=O)(=O)c1ccc(F)cc1,cell-free assay,,competition with immobilised ligand,1 µM,remaining binding,100%
CCN(CC)c1ccc(C2=NNC(=O)CC2C)cc1[N+](=O)[O-] (stereo not drawn),enzyme activity,inhibitor,,10 µM,remaining activity,100%
C=CC(=O)Nc1cc(Nc2nccc(Nc3cc(Cl)c(F)cc3C(C)(C)O)n2)c(OC)cc1N1CC[C@@H](N(C)C)C1,enzyme activity,inhibitor,,1 µM,inhibition,7%
CC1=C(C#N)[C@@H](c2ccc3[nH]nc(C)c3c2)C(C#N)=C(c2ccc(Cl)cc2)N1,cell-free assay,,competition with immobilised ligand,1 µM,remaining binding,100%
O=C1Nc2ccc(Cl)cc2C1=Cc1cc(Cl)c(O)c(Cl)c1,cell-free assay,,,0.5 µM,remaining signal,100%
COc1cc(Nc2cnc(C#N)c(O[C@H](C)CN(C)C)n2)ncc1-c1cnn(C)c1,enzyme activity,inhibitor,radiometric,10 µM,remaining activity,88%
Nc1ncnc2occ(-c3ccc(NC(=O)Nc4cc(C(F)(F)F)ccc4F)cc3)c12,cell-free assay,,,20 µM,remaining signal,0%
CC(C)(O)[C@H]1CC[C@H](Nc2ccc3ncc(-c4cccc(C(F)(F)F)c4)n3n2)CC1,enzyme activity,inhibitor,,1 µM,remaining activity,78.2%
CC/C(=N\NC(=O)NCc1cccc(O)c1)c1ccc(O)c(C)c1O,enzyme activity,inhibitor,,0.1 µM,inhibition,0.2%
CN([C@@H]1CCc2c(CC(=O)O)c3cc(S(C)(=O)=O)ccc3n2C1)S(=O)(=O)c1ccc(F)cc1,cell-free assay,,competition with immobilised ligand,1 µM,remaining binding,95%
Cc1[nH]c(/C=C2\C(=O)Nc3ccc(F)cc32)c(C)c1C(=O)N[C@H]1CCN(C(=O)N(C)C)C1,enzyme activity,inhibitor,,0.1 µM,remaining activity,111%
CSc1nc(C)c(-c2ccnc(Nc3ccc(N4CCOCC4)cc3)c2)[nH]1,cell-free assay,inhibitor,,10 µM,inhibition,18.2%
CS(=O)(=O)N1CCCC(NC(=O)[C@H](CCC2CCCCC2)NC(=O)c2ccc(CNc3ncnc4c3nnn4-c3ccccc3)cc2)C1 (stereo partly drawn),cell-free assay,,competition with immobilised ligand,0.1 µM,remaining binding,96%
CCCCNc1ncc2c(-c3ccc(F)cc3)nn(C[C@H]3CC[C@H](N)CC3)c2n1,target engagement in cells,inhibitor,chemoproteomics,20 mM,inhibition,97.5%
CO[C@H]1CC[C@H](CNc2ccc(S(=O)(=O)NC(=O)c3ccc(N4CCN(CC5=C(c6ccc(Cl)cc6)CC(C)(C)CC5)CC4)cc3Oc3cnc4[nH]ccc4c3)cc2[N+](=O)[O-])CC1,cell-free assay,,competition with immobilised ligand,1 µM,remaining binding,100%
Oc1ccc(-c2nc(-c3ccncc3)c(-c3ccc(F)cc3)[nH]2)cc1,cell-free assay,,,0.5 µM,remaining signal,89%
c1ccc(CNc2nc(N3CCOc4ccccc43)nc3c2CCCC3)cc1,target engagement in cells,inhibitor,chemoproteomics,20 mM,inhibition,-4%
